In ChEMBL document CHEMBL1132072, “Synthesis, in vitro cytotoxicity and in vivo anti-inflammatory activity of long chain 3-amino-1,2-diols” (Bioorg Med Chem Lett, 1999) one finds IC50 and Inhibition data, which are given here for 7 molecules.

The subject of one assay is A2780. Briefly: In vitro inhibitory activity against human ovarian cancer A2780 cell line. It is filed as functional, cell-based. The gist of the method:
(§1)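 Monolayer cultures in RPMI 1640 with 5% heat-inactivated FCS and 2 mM L-glutamine, 37 °C, 5% CO2. Seeded at 5,000–20,000 cells/well according to doubling time, in gentamicin-containing medium. Compounds dissolved in DMSO and tested at five 10-fold dilutions from a top final concentration of 10⁻⁴ M for 72 h. Cells were TCA-fixed and stained with SRB, with OD read at 492 nm (NCI protocol). IC50 is the concentration giving 50% growth inhibition.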

The subject of the next assay is Colon 26. In words: In vitro inhibitory activity against murine colon carcinoma C26-10 cell line. It is filed as functional, cell-based. The settings on record: Mus musculus. The gist of the method: as §1
The subject of another assay is H322. Briefly: In vitro inhibitory activity against H322 human NSCLC cell line. The format is functional, cell-based. Particulars: NCI-H322. The gist of the method: as §1
In assay [1] the test system is Lewis lung carcinoma cell line. In words: In vitro inhibitory activity against LL murine NSCLC cell line;. The format is functional, cell-based. The settings on record: Mus musculus. The gist of the method:
as §1

Another assay concerns UMSCC22B. Briefly: In vitro inhibitory activity against human and neck squamous cell carcinoma UMSCC-22B cell line. The format is functional, cell-based. The gist of the method:
as §1

A further assay concerns WiDr. Briefly: In vitro inhibitory activity against human colon carcinoma WiDr cell line;. The format is functional, cell-based. The essentials:
as §1

Assay [2] concerns Rattus norvegicus. In words: In vivo anti-inflammatory activity against carrageenan-induced paw edema assay in rats at dose 0.15 mM/kg. The format is functional. The gist of the method:
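Fisher 344 rats of either sex, excluding pregnant females, six animals per group with two groups per compound. Edema induced by intradermal injection of 0.1 mL of 2% carrageenin (type K100) in saline into the right paw. Compound given ip as a single 0.15 mmol/kg dose at the same time. Paw edema measured 3.5 h later. Indomethacin served as the reference drug.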
(In the carrageenan paw model, swelling and tenderness develop within hours.)

Assay [3] has as its system Rattus norvegicus. Briefly: In vivo anti-inflammatory activity against carrageenan-induced paw edema assay in rats at dose 0.11 mM/kg. The format is functional.

Consider `CCCCCCCCCCCCCCCCCC[C@H](N)[C@H](O)CO`, for which the IC50 (in general, the concentration at which inhibition is half-maximal) in the assay with A2780 turned out to be 2.71 µM; in the assay on Colon 26, 3.97 µM; with H322, 1.71 µM; in assay [1] it was 3.47 µM; with UMSCC22B, 2.34 µM; in the assay on WiDr, 3.47 µM. Besides, in the assay on Rattus norvegicus [2], the Inhibition (in general, how much of the control response was suppressed) was 79.6%.
Take `CCCCCCCCCCCCCC[C@H](NC(=O)OC(C)(C)C)[C@H](O)CO`: the IC50 in the assay with A2780 is 30.4 µM; with Colon 26, 29.3 µM; in the assay on H322, 18 µM; in assay [1], 24.2 µM; in the assay with UMSCC22B it was 23.8 µM; in the assay with WiDr, 20.8 µM. The Inhibition in the assay on Rattus norvegicus [2] turned out to be 45.2%.
With `CCCCCCCCCCCCCC[C@@H](N)[C@@H](O)CO`, the IC50 in the assay with A2780 was 2.63 µM; with Colon 26 it was 3.58 µM; in the assay on H322, 1.52 µM; in assay [1] it was 1.87 µM; in the assay on UMSCC22B, 2.49 µM; in the assay with WiDr it was 2.99 µM. Moreover, the Inhibition with Rattus norvegicus [2] is given as 85.3%.
For `CCCCCCCCCCCCCCCCCC[C@@H](N)[C@@H](O)CO`, the IC50 was found to be 32.8 µM in the assay on A2780; 21.5 µM in the assay with Colon 26; 24.4 µM with H322; 10.6 µM in assay [1]; 3.5 µM in the assay with UMSCC22B; 13.3 µM with WiDr. The Inhibition in the assay on Rattus norvegicus [2] is listed as 80.04%.
Regarding `CCCCCCCCCCCCCC[C@H](N)[C@H](O)CO`, the IC50 with A2780 is 2.66 µM; with Colon 26, 3.68 µM; in the assay with H322, 1.45 µM; in assay [1], 2.86 µM; in the assay with UMSCC22B, 1.89 µM; in the assay with WiDr, 2.76 µM. The molecule further displayed an Inhibition in the assay with Rattus norvegicus [2] of 81.1%.
Turning to `CCCCCCCCCCCCCCC(N)CN` (stereo not drawn), the IC50 with A2780 turned out to be 2.79 µM; with Colon 26, 3.3 µM; in the assay on H322, 2.94 µM; in assay [1], 2.93 µM; in the assay on UMSCC22B, 1.89 µM; with WiDr, 24.2 µM. The molecule also returned an Inhibition with Rattus norvegicus [2] of 93.5%.
For `COc1ccc2c(c1)c(CC(=O)O)c(C)n2C(=O)c1ccc(Cl)cc1` [INDOMETHACIN], the Inhibition with Rattus norvegicus [3] is reported as 53.3%.
